According to ChEMBL document CHEMBL5712080, “PRMT5 promotes cell proliferation by inhibiting BTG2 expression via the ERK signaling pathway in hepatocellular carcinoma” (Cancer Med, 2018):
Activity calls are given as the source filed them.

Legend:
Huh-7 [1] = assay: Upregulation of BTG2 protein in PRMT5 knockdown human Huh-7 cells at 20 microM for 24 hrs by Western blot analysis; assay type: functional, cell-based
How it was run: (§1)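 Huh7 or SK-Hep1 cells stably carrying lentiviral shRNA against PRMT5, selected 2 weeks in puromycin (final 1 μg/mL), grown in DMEM/10% FBS at 37°C, 5% CO2. Cells pretreated 24 h with 20 μM PD184352 (ERK phosphorylation inhibitor). RIPA lysates run on 8–12% SDS-PAGE, PVDF, 5% milk block, primary antibody overnight at 4°C, HRP secondary, chemiluminescent detection. Histone 3 was the nuclear loading control.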

SK-HEP1 [2] = assay: Upregulation of BTG2 protein in PRMT5 knockdown human SK-HEP1 cells at 20 microM for 24 hrs by Western blot analysis; assay type: functional, cell-based; how it was run: as §1
[3] = target: Protein arginine N-methyltransferase 5 (Homo sapiens) (UniProt O14744); assay: Inhibition of PRMT5 in human SK-HEP1 cells assessed as H4R3me2s protein level at 500 nM for 4 days by Western blot analysis; assay type: cell-based; details: time 4.0 day
Huh-7 [4] = assay: Reversal of BTG2 protein level in human Huh-7 cells at 500 nM for 4 days in presence of PD184352 by Western blotting analysis; assay type: functional, cell-based; details: time 4.0 day
[5] = target: Protein arginine N-methyltransferase 5 (Homo sapiens) (UniProt O14744); assay: Inhibition of PRMT5 in human Huh-7 cells assessed as H4R3me2s protein level at 500 nM for 4 days by Western blot analysis; assay type: cell-based; details: time 4.0 day
[6] = target: Protein arginine N-methyltransferase 5 (Homo sapiens) (UniProt O14744); assay: Inhibition of PRMT5 in human Huh-7 cells assessed as upregulation of ERK phosphorylation level at 500 nM for 4 days by Western blot analysis; assay type: cell-based; details: time 4.0 day
[7] = target: Protein arginine N-methyltransferase 5 (Homo sapiens) (UniProt O14744); assay: Inhibition of PRMT5 in human Huh-7 cells assessed as upregulation of BTG2 protein level at 500 nM for 4 days by Western blot analysis; assay type: cell-based; details: time 4.0 day
Huh-7 [8] = assay: Reversal of H4R3me2s level in human Huh-7 cells at 500 nM for 4 days in presence of PD184352 by Western blotting analysis; assay type: functional, cell-based; details: time 4.0 day
Huh-7 [9] = assay: Reversal of ERK phosphorylation level in human Huh-7 cells at 500 nM for 4 days in presence of PD184352 by Western blotting analysis; assay type: functional, cell-based; details: time 4.0 day
[10] = target: Protein arginine N-methyltransferase 5 (Homo sapiens) (UniProt O14744); assay: Inhibition of PRMT5 in human SK-HEP1 cells assessed as upregulation of BTG2 protein level at 500 nM for 4 days by Western blot analysis; assay type: cell-based; details: time 4.0 day
SK-HEP1 [11] = assay: Reversal of BTG2 protein level in human SK-HEP1 cells at 500 nM for 4 days in presence of PD184352 by Western blotting analysis; assay type: functional, cell-based; details: time 4.0 day
SK-HEP1 [12] = assay: Reversal of ERK phosphorylation level in human SK-HEP1 cells at 500 nM for 4 days in presence of PD184352 by Western blotting analysis; assay type: functional, cell-based; details: time 4.0 day
SK-HEP1 [13] = assay: Reversal of H4R3me2s level in human SK-HEP1 cells at 500 nM for 4 days in presence of PD184352 by Western blotting analysis; assay type: functional, cell-based; details: time 4.0 day
[14] = target: Protein arginine N-methyltransferase 5 (Homo sapiens) (UniProt O14744); assay: Inhibition of PRMT5 in human SK-HEP1 cells assessed as upregulation of ERK phosphorylation level at 500 nM for 4 days by Western blot analysis; assay type: cell-based; details: time 4.0 day

Sequence of Protein arginine N-methyltransferase 5 (Homo sapiens) (O14744 whole entry): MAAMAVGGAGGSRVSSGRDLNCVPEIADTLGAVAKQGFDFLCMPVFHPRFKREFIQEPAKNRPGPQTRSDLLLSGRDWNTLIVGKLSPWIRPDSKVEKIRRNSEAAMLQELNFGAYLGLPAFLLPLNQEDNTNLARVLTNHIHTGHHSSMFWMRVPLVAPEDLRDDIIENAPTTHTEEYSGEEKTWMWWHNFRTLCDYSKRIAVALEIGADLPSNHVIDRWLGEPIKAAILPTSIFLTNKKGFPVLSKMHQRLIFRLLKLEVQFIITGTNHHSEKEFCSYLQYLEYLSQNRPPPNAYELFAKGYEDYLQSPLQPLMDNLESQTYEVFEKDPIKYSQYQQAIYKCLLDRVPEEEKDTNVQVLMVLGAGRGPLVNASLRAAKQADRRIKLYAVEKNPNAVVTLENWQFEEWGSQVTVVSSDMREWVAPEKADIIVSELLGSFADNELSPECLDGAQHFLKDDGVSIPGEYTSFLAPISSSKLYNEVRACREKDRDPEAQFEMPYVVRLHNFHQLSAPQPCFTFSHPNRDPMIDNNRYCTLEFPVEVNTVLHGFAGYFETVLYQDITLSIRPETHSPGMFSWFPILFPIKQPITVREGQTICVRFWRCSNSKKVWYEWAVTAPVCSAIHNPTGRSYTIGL

O=C(NOCC1CC1)c1ccc(F)c(F)c1Nc1ccc(I)cc1Cl
active: Activity (Huh-7 [1]) | Activity (SK-HEP1 [2])

O=C(NC[C@H](O)CN1CCc2ccccc2C1)c1ccnc(NC2CCC2)c1
active: inhibition [3] | Activity (Huh-7 [4]) | inhibition [5] | inhibition [6] | inhibition [7] | Activity (Huh-7 [8]) | Activity (Huh-7 [9]) | inhibition [10] | Activity (SK-HEP1 [11]) | Activity (SK-HEP1 [12]) | Activity (SK-HEP1 [13]) | inhibition [14]
